Reference: ChEMBL document CHEMBL2086359, “Tormentic acid derivatives: synthesis and apoptotic activity” (Eur J Med Chem, 2012)
Calls of active or inactive are those of the source. The rule behind the calls is not given here.

Tests used:
MCF7 = assay: Cytotoxicity against human MCF7 cells after 96 hrs by SRB assay; type: functional, cell-based
How it was run: (§1)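 Monolayer cultures kept in RPMI 1640 with 10% heat-inactivated FBS and penicillin/streptomycin at 37 °C, 5% CO2. Exponentially growing cells were seeded and treated 24 h later with serial dilutions (0–30 µM) for 96 h, with DMSO or DMF at most 0.5% final. Cells were fixed with 10% TCA at 4 °C and stained with 0.4% SRB for about 30 min. Plates were washed with 1% acetic acid and the dye dissolved in 10 mM Tris base. Absorbance was read at 570 nm and survival taken relative to untreated controls. IC50 was estimated from dose–response curves, averaged from at least 5 independent experiments.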

518A2 [1] = assay: Induction of apoptosis in human 518A2 cells after 24 to 48 hrs by DNA laddering assay; type: functional, cell-based
How it was run: (§2)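 About 1×10^6 cells were grown in 25 cm2 flasks to 80% and exposed to compound-loaded medium for 24–48 h, with blank medium as control. Cells were collected from the supernatant (300 g, 4 °C), washed in PBS and lysed. Lysates were digested with RNase for 2 h at 37 °C, then with proteinase K for 12 h at 50 °C. DNA was run on agarose gel electrophoresis ([…], 2 h).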

[2] = Cytotoxicity against human A253 cells after 96 hrs by SRB assay; type: functional, cell-based; how it was run: as §1
NIH3T3 = assay: Cytotoxicity against mouse NIH/3T3 cells after 96 hrs by SRB assay; type: cell-based; how it was run: as §1
8505C [3] = assay: Induction of apoptosis in human 8505C cells after 24 to 48 hrs by DNA laddering assay; type: functional, cell-based; how it was run: as §2
A549 = assay: Cytotoxicity against human A549 cells after 96 hrs by SRB assay; type: functional, cell-based; how it was run: as §1
[4] = Cytotoxicity against human 518A2 cells after 96 hrs by SRB assay; type: functional, cell-based; how it was run: as §1
A2780 = assay: Cytotoxicity against human A2780 cells after 96 hrs by SRB assay; type: functional, cell-based; how it was run: as §1
DLD-1 = assay: Cytotoxicity against human DLD1 cells after 96 hrs by SRB assay; type: functional, cell-based; how it was run: as §1
8505C [5] = assay: Cytotoxicity against human 8505C cells after 96 hrs by SRB assay; type: functional, cell-based; how it was run: as §1
518A2 [6] = assay: Induction of apoptosis in human 518A2 cells assessed as blebbing of nuclear membrane at 30 uM after 24 hrs by acridine orange based fluorescence microscopy analysis; type: functional, cell-based
How it was run: (§3)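 They were treated with 30 µM compound, and the next day washed with PBS and stained with acridine orange. Living cells were inspected by fluorescence microscopy for chromatin condensation and nuclear membrane blebbing.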

[7] = Cytotoxicity against human WW030272 cells after 96 hrs by SRB assay; type: cell-based; how it was run: as §1
518A2 [8] = assay: Induction of apoptosis in human 518A2 cells assessed as condensation of chromatin at 30 uM after 24 hrs by acridine orange based fluorescence microscopy analysis; type: functional, cell-based; how it was run: as §3
8505C [9] = assay: Induction of apoptosis in human 8505C cells assessed as condensation of chromatin at 30 uM after 24 hrs by acridine orange based fluorescence microscopy analysis; type: functional, cell-based; how it was run: as §3
8505C [10] = assay: Induction of apoptosis in human 8505C cells assessed as induction of cell death after 24 to 48 hrs by AO/PI exclusion dye assay; type: functional, cell-based
How it was run: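 About 1×10^6 cells were grown in 25 cm2 flasks to 80% and given compound-loaded medium for 24–48 h, with blank medium as control. Cells were recovered from the supernatant (300 g, 4 °C), washed and resuspended in PBS. They were mixed 1:1 with AO/PI solution and viewed by fluorescence microscopy: green cells were scored as apoptotic, red as necrotic.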

8505C [11] = assay: Induction of apoptosis in human 8505C cells assessed as blebbing of nuclear membrane at 30 uM after 24 hrs by acridine orange based fluorescence microscopy analysis; type: functional, cell-based; how it was run: as §3

COC(=O)[C@]12CC[C@@H](C)[C@@](C)(O)[C@H]1C1=CC[C@@H]3[C@@]4(C)C[C@@H](OC(=O)CCl)[C@H](O)C(C)(C)[C@@H]4CC[C@@]3(C)[C@]1(C)CC2
IC50 (MCF7): 2.6 µmol
Activity (518A2 [1]): Active
IC50 [2]: 4.6 µmol
IC50 (NIH3T3): 2.1 µmol
Activity (8505C [3]): Active
IC50 (A549): 9.7 µmol
IC50 [4]: 4.5 µmol
IC50 (A2780): 2.6 µmol
IC50 (DLD-1): 3.7 µmol
IC50 (8505C [5]): 4.6 µmol

CC(=O)O[C@H]1[C@H](O)C[C@]2(C)[C@H]3CC=C4[C@H]5[C@](C(=O)O)(CC[C@@H](C)[C@@]5(C)O)CC[C@@]4(C)[C@]3(C)CC[C@H]2C1(C)C
IC50 (MCF7): 26.2 µmol
Activity (518A2 [1]): Active
IC50 [2]: > 30 µmol
IC50 (NIH3T3): > 30 µmol
Activity (8505C [3]): Active
IC50 (A549): > 30 µmol
IC50 [4]: > 30 µmol
IC50 (A2780): 28.1 µmol
IC50 (DLD-1): > 30 µmol
IC50 (8505C [5]): > 30 µmol

COC(=O)[C@]12CC[C@@H](C)[C@@](C)(O)[C@H]1C1=CC[C@@H]3[C@@]4(C)C[C@@H](O)[C@H](O)C(C)(C)[C@@H]4CC[C@@]3(C)[C@]1(C)CC2 [TORMENTIC ACID METHYL ESTER]
IC50 (MCF7): 31.3 µmol
Activity (518A2 [1]): Active
Activity (518A2 [6]): Active
IC50 [2]: 17 µmol
IC50 (NIH3T3): 15.6 µmol
IC50 [7]: 47.5 µmol
Activity (8505C [3]): Active
Activity (518A2 [8]): Active
Activity (8505C [9]): Active
Activity (8505C [10]): Active
Activity (8505C [11]): Active
IC50 [4]: 31.3 µmol
IC50 (A2780): 23.9 µmol
IC50 (DLD-1): 37.4 µmol
IC50 (8505C [5]): 42 µmol

CC(=O)O[C@@H]1C[C@]2(C)[C@H]3CC=C4[C@H]5[C@](C(=O)O)(CC[C@@H](C)[C@@]5(C)O)CC[C@@]4(C)[C@]3(C)CC[C@H]2C(C)(C)[C@H]1O
IC50 (MCF7): 25.3 µmol
Activity (518A2 [1]): Active
IC50 [2]: > 30 µmol
IC50 (NIH3T3): > 30 µmol
Activity (8505C [3]): Active
IC50 (A549): > 30 µmol
IC50 [4]: > 30 µmol
IC50 (A2780): 24.3 µmol
IC50 (DLD-1): > 30 µmol
IC50 (8505C [5]): > 30 µmol

COC(=O)[C@]12CC[C@@H](C)[C@@](C)(O)[C@H]1C1=CC[C@@H]3[C@@]4(C)C[C@@H](O)[C@H](OC(=O)CCl)C(C)(C)[C@@H]4CC[C@@]3(C)[C@]1(C)CC2
IC50 (MCF7): 6.9 µmol
Activity (518A2 [1]): Active
IC50 [2]: 4.1 µmol
IC50 (NIH3T3): 4.2 µmol
Activity (8505C [3]): Active
IC50 (A549): 10 µmol
IC50 [4]: 5.5 µmol
IC50 (A2780): 4.1 µmol
IC50 (DLD-1): 6 µmol
IC50 (8505C [5]): 7.5 µmol

COC(=O)[C@]12CC[C@@H](C)[C@@](C)(O)[C@H]1C1=CC[C@@H]3[C@@]4(C)C[C@@H](O)[C@@H](O)C(C)(C)[C@@H]4CC[C@@]3(C)[C@]1(C)CC2 [EUSCAPHIC ACID METHYL ESTER]
IC50 (MCF7): 17.8 µmol
Activity (518A2 [1]): Active
IC50 [2]: 16.4 µmol
IC50 (NIH3T3): > 30 µmol
IC50 [7]: 23.4 µmol
Activity (8505C [3]): Active
IC50 (A549): 30.6 µmol
IC50 [4]: 27.7 µmol
IC50 (A2780): 12.8 µmol
IC50 (DLD-1): 35.8 µmol
IC50 (8505C [5]): 29.3 µmol

COC(=O)[C@]12CC[C@@H](C)[C@@](C)(O)[C@H]1C1=CC[C@@H]3[C@@]4(C)C=C(O)C(=O)C(C)(C)[C@@H]4CC[C@@]3(C)[C@]1(C)CC2
IC50 (MCF7): 26 µmol
Activity (518A2 [1]): Active
IC50 [2]: > 30 µmol
IC50 (NIH3T3): > 30 µmol
Activity (8505C [3]): Active
IC50 (A549): > 30 µmol
IC50 [4]: 17.2 µmol
IC50 (A2780): > 30 µmol
IC50 (DLD-1): > 30 µmol
IC50 (8505C [5]): 25 µmol

COC(=O)[C@]12CC[C@@H](C)[C@@](C)(O)[C@H]1C1=CC[C@@H]3[C@@]4(C)CC(=O)[C@H](O)C(C)(C)[C@@H]4CC[C@@]3(C)[C@]1(C)CC2
IC50 (MCF7): 28.7 µmol
Activity (518A2 [1]): Active
IC50 (NIH3T3): 19.2 µmol
Activity (8505C [3]): Active
IC50 [4]: > 30 µmol
IC50 (A2780): 17.8 µmol
IC50 (DLD-1): > 30 µmol
IC50 (8505C [5]): > 30 µmol
